Reference: ChEMBL document CHEMBL1773057, “Design, synthesis and in vitro antimicrobial evaluation of novel Imidazo[1,2-a]pyridine and imidazo[2,1-b][1,3]benzothiazole motifs” (2011)
Values after ≈ are worked out from the molar mass of the structure shown.

test system: Escherichia coli; test: Antimicrobial activity against Escherichia coli after 24 hrs by broth microdilution method; format: functional; details: not given
Summary of the method: (§1)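 Broth microdilution. Bacteria were grown on Mueller-Hinton agar and diluted in Mueller-Hinton broth. Compounds were made as 1000 µg/mL stocks in 50% DMSO/H₂O and added to wells as two-fold dilutions starting at 500 µg/mL, then inoculated. Sealed plates were incubated at 37 °C for 24 h in a humid chamber. MIC was the lowest concentration with no visible turbidity.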

| SMILES | MIC |
| --- | --- |
| O=[N+]([O-])c1ccc(-c2nnc(-c3ccc4nc(-c5c[nH]c6ccc(Br)cc56)c(Nc5ccc(F)cc5)n4c3)o2)cc1 | 3.32 µg/mL (≈ 5.44 µM) |
| Fc1ccc(Nc2c(-c3cnc4ccc(Br)cc4c3)nc3ccc(-c4nnc(-c5ccc(F)cc5)o4)cn23)cc1 | 0.75 µg/mL (≈ 1.26 µM) |
| Cc1ccc(-c2cnc(-c3ccc4nc(-c5cnc6ccc(Br)cc6c5)c(Nc5ccc(F)cc5)n4c3)[nH]2)cc1 | 3.42 µg/mL (≈ 5.8 µM) |

Continued by falling MIC, values first:

| MIC | SMILES |
| --- | --- |
| 6.21 µg/mL (≈ 11 µM) | Cc1ccc2nc(-c3ccc4nc(-c5cnc6ccc(Br)cc6c5)c(Nc5ccc(F)cc5)n4c3)[nH]c2c1 |
| 2.43 µg/mL (≈ 4.11 µM) | Cc1ccc(-c2nnc(-c3ccc4nc(-c5cnc6ccc(Br)cc6c5)c(Nc5ccc(F)cc5)n4c3)o2)cc1 |
| 0.44 µg/mL (≈ 0.888 µM) | Fc1ccc(Nc2c(-c3c[nH]c4ccc(Br)cc34)nc3sc4cc(F)ccc4n23)cc1 |

test system: Priestia megaterium; test: Antimicrobial activity against Bacillus megaterium after 24 hrs by broth microdilution method; format: functional; details: not given; summary of the method: as §1

| SMILES | MIC |
| --- | --- |
| O=[N+]([O-])c1ccc(-c2nnc(-c3ccc4nc(-c5c[nH]c6ccc(Br)cc56)c(Nc5ccc(F)cc5)n4c3)o2)cc1 | 4.34 µg/mL (≈ 7.11 µM) |
| Fc1ccc(Nc2c(-c3cnc4ccc(Br)cc4c3)nc3ccc(-c4nnc(-c5ccc(F)cc5)o4)cn23)cc1 | 2.21 µg/mL (≈ 3.71 µM) |
| Cc1ccc(-c2cnc(-c3ccc4nc(-c5cnc6ccc(Br)cc6c5)c(Nc5ccc(F)cc5)n4c3)[nH]2)cc1 | 5.14 µg/mL (≈ 8.72 µM) |

Now from value to compound:

| MIC | SMILES |
| --- | --- |
| 7.54 µg/mL (≈ 13.4 µM) | Cc1ccc2nc(-c3ccc4nc(-c5cnc6ccc(Br)cc6c5)c(Nc5ccc(F)cc5)n4c3)[nH]c2c1 |
| 3.15 µg/mL (≈ 5.33 µM) | Cc1ccc(-c2nnc(-c3ccc4nc(-c5cnc6ccc(Br)cc6c5)c(Nc5ccc(F)cc5)n4c3)o2)cc1 |
| 1.69 µg/mL (≈ 3.41 µM) | Fc1ccc(Nc2c(-c3c[nH]c4ccc(Br)cc34)nc3sc4cc(F)ccc4n23)cc1 |

test system: Staphylococcus aureus; test: Antimicrobial activity against Staphylococcus aureus after 24 hrs by broth microdilution method; format: functional; details: not given; summary of the method: as §1

| SMILES | MIC |
| --- | --- |
| O=[N+]([O-])c1ccc(-c2nnc(-c3ccc4nc(-c5c[nH]c6ccc(Br)cc56)c(Nc5ccc(F)cc5)n4c3)o2)cc1 | 2.45 µg/mL (≈ 4.01 µM) |
| Fc1ccc(Nc2c(-c3cnc4ccc(Br)cc4c3)nc3ccc(-c4nnc(-c5ccc(F)cc5)o4)cn23)cc1 | 0.46 µg/mL (≈ 0.773 µM) |
| Cc1ccc(-c2cnc(-c3ccc4nc(-c5cnc6ccc(Br)cc6c5)c(Nc5ccc(F)cc5)n4c3)[nH]2)cc1 | 1.95 µg/mL (≈ 3.31 µM) |

Other lines, results leading:

| MIC | SMILES |
| --- | --- |
| 7.43 µg/mL (≈ 13.2 µM) | Cc1ccc2nc(-c3ccc4nc(-c5cnc6ccc(Br)cc6c5)c(Nc5ccc(F)cc5)n4c3)[nH]c2c1 |
| 1.24 µg/mL (≈ 2.1 µM) | Cc1ccc(-c2nnc(-c3ccc4nc(-c5cnc6ccc(Br)cc6c5)c(Nc5ccc(F)cc5)n4c3)o2)cc1 |
| 0.18 µg/mL (≈ 0.363 µM) | Fc1ccc(Nc2c(-c3c[nH]c4ccc(Br)cc34)nc3sc4cc(F)ccc4n23)cc1 |

test system: Aspergillus flavus; test: Antimicrobial activity against Aspergillus flavus after 48 hrs by broth microdilution method; format: functional; details: not given
Summary of the method: (§2)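 Fungi were grown on Sabouraud dextrose agar. Inocula were prepared in Sabouraud liquid medium at 37 °C for 12 h, then diluted in RPMI-1640 with L-glutamine, MOPS-buffered at pH 7. Compounds were made as 1000 µg/mL stocks in 50% DMSO/H₂O and tested as two-fold dilutions from 500 µg/mL. Sealed plates were incubated at 37 °C for 48 h in a humid chamber. MIC was the lowest concentration without visible turbidity.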

| SMILES | MIC |
| --- | --- |
| O=[N+]([O-])c1ccc(-c2nnc(-c3ccc4nc(-c5c[nH]c6ccc(Br)cc56)c(Nc5ccc(F)cc5)n4c3)o2)cc1 | 8.31 µg/mL (≈ 13.6 µM) |
| Fc1ccc(Nc2c(-c3cnc4ccc(Br)cc4c3)nc3ccc(-c4nnc(-c5ccc(F)cc5)o4)cn23)cc1 | 1.32 µg/mL (≈ 2.22 µM) |
| Cc1ccc(-c2cnc(-c3ccc4nc(-c5cnc6ccc(Br)cc6c5)c(Nc5ccc(F)cc5)n4c3)[nH]2)cc1 | 12.6 µg/mL (≈ 21.4 µM) |

More lines, now with the values ahead:

| MIC | SMILES |
| --- | --- |
| 15.4 µg/mL (≈ 27.4 µM) | Cc1ccc2nc(-c3ccc4nc(-c5cnc6ccc(Br)cc6c5)c(Nc5ccc(F)cc5)n4c3)[nH]c2c1 |
| 11.3 µg/mL (≈ 19.1 µM) | Cc1ccc(-c2nnc(-c3ccc4nc(-c5cnc6ccc(Br)cc6c5)c(Nc5ccc(F)cc5)n4c3)o2)cc1 |
| 2.13 µg/mL (≈ 4.3 µM) | Fc1ccc(Nc2c(-c3c[nH]c4ccc(Br)cc34)nc3sc4cc(F)ccc4n23)cc1 |

test system: Candida albicans; test: Antimicrobial activity against Candida albicans after 48 hrs by broth microdilution method; format: functional; details: not given; summary of the method: as §2

| SMILES | MIC |
| --- | --- |
| O=[N+]([O-])c1ccc(-c2nnc(-c3ccc4nc(-c5c[nH]c6ccc(Br)cc56)c(Nc5ccc(F)cc5)n4c3)o2)cc1 | 6.63 µg/mL (≈ 10.9 µM) |
| Fc1ccc(Nc2c(-c3cnc4ccc(Br)cc4c3)nc3ccc(-c4nnc(-c5ccc(F)cc5)o4)cn23)cc1 | 1.22 µg/mL (≈ 2.05 µM) |
| Cc1ccc(-c2cnc(-c3ccc4nc(-c5cnc6ccc(Br)cc6c5)c(Nc5ccc(F)cc5)n4c3)[nH]2)cc1 | 13.1 µg/mL (≈ 22.3 µM) |

Next, values leading:

| MIC | SMILES |
| --- | --- |
| 16.4 µg/mL (≈ 29 µM) | Cc1ccc2nc(-c3ccc4nc(-c5cnc6ccc(Br)cc6c5)c(Nc5ccc(F)cc5)n4c3)[nH]c2c1 |
| 12.2 µg/mL (≈ 20.7 µM) | Cc1ccc(-c2nnc(-c3ccc4nc(-c5cnc6ccc(Br)cc6c5)c(Nc5ccc(F)cc5)n4c3)o2)cc1 |
| 2.23 µg/mL (≈ 4.5 µM) | Fc1ccc(Nc2c(-c3c[nH]c4ccc(Br)cc34)nc3sc4cc(F)ccc4n23)cc1 |

test system: Pseudomonas aeruginosa; test: Antimicrobial activity against Pseudomonas aeruginosa after 24 hrs by broth microdilution method; format: functional; details: not given; summary of the method: as §1

| SMILES | MIC |
| --- | --- |
| O=[N+]([O-])c1ccc(-c2nnc(-c3ccc4nc(-c5c[nH]c6ccc(Br)cc56)c(Nc5ccc(F)cc5)n4c3)o2)cc1 | 2.45 µg/mL (≈ 4.01 µM) |
| Fc1ccc(Nc2c(-c3cnc4ccc(Br)cc4c3)nc3ccc(-c4nnc(-c5ccc(F)cc5)o4)cn23)cc1 | 0.75 µg/mL (≈ 1.26 µM) |
| Cc1ccc(-c2cnc(-c3ccc4nc(-c5cnc6ccc(Br)cc6c5)c(Nc5ccc(F)cc5)n4c3)[nH]2)cc1 | 2.89 µg/mL (≈ 4.9 µM) |

Now from value to compound:

| MIC | SMILES |
| --- | --- |
| 5.45 µg/mL (≈ 9.67 µM) | Cc1ccc2nc(-c3ccc4nc(-c5cnc6ccc(Br)cc6c5)c(Nc5ccc(F)cc5)n4c3)[nH]c2c1 |
| 2.57 µg/mL (≈ 4.35 µM) | Cc1ccc(-c2nnc(-c3ccc4nc(-c5cnc6ccc(Br)cc6c5)c(Nc5ccc(F)cc5)n4c3)o2)cc1 |
| 0.53 µg/mL (≈ 1.07 µM) | Fc1ccc(Nc2c(-c3c[nH]c4ccc(Br)cc34)nc3sc4cc(F)ccc4n23)cc1 |

test system: Candida parapsilosis; test: Antimicrobial activity against Candida parapsilosis after 48 hrs by broth microdilution method; format: functional; details: Lodderomyces parapsilosis; summary of the method: as §2

| SMILES | MIC |
| --- | --- |
| O=[N+]([O-])c1ccc(-c2nnc(-c3ccc4nc(-c5c[nH]c6ccc(Br)cc56)c(Nc5ccc(F)cc5)n4c3)o2)cc1 | 5.71 µg/mL (≈ 9.35 µM) |
| Fc1ccc(Nc2c(-c3cnc4ccc(Br)cc4c3)nc3ccc(-c4nnc(-c5ccc(F)cc5)o4)cn23)cc1 | 1.35 µg/mL (≈ 2.27 µM) |
| Cc1ccc(-c2cnc(-c3ccc4nc(-c5cnc6ccc(Br)cc6c5)c(Nc5ccc(F)cc5)n4c3)[nH]2)cc1 | 12.6 µg/mL (≈ 21.3 µM) |

Other lines, results leading:

| MIC | SMILES |
| --- | --- |
| 15.5 µg/mL (≈ 27.6 µM) | Cc1ccc2nc(-c3ccc4nc(-c5cnc6ccc(Br)cc6c5)c(Nc5ccc(F)cc5)n4c3)[nH]c2c1 |
| 12.2 µg/mL (≈ 20.7 µM) | Cc1ccc(-c2nnc(-c3ccc4nc(-c5cnc6ccc(Br)cc6c5)c(Nc5ccc(F)cc5)n4c3)o2)cc1 |
| 2.32 µg/mL (≈ 4.68 µM) | Fc1ccc(Nc2c(-c3c[nH]c4ccc(Br)cc34)nc3sc4cc(F)ccc4n23)cc1 |

test system: Klebsiella aerogenes; test: Antimicrobial activity against Enterobacter aerogenes after 24 hrs by broth microdilution method; format: functional; details: not given; summary of the method: as §1

| SMILES | MIC |
| --- | --- |
| O=[N+]([O-])c1ccc(-c2nnc(-c3ccc4nc(-c5c[nH]c6ccc(Br)cc56)c(Nc5ccc(F)cc5)n4c3)o2)cc1 | 3.13 µg/mL (≈ 5.13 µM) |
| Fc1ccc(Nc2c(-c3cnc4ccc(Br)cc4c3)nc3ccc(-c4nnc(-c5ccc(F)cc5)o4)cn23)cc1 | 0.41 µg/mL (≈ 0.689 µM) |
| Cc1ccc(-c2cnc(-c3ccc4nc(-c5cnc6ccc(Br)cc6c5)c(Nc5ccc(F)cc5)n4c3)[nH]2)cc1 | 2.78 µg/mL (≈ 4.72 µM) |

More lines, now with the values ahead:

| MIC | SMILES |
| --- | --- |
| 5.35 µg/mL (≈ 9.5 µM) | Cc1ccc2nc(-c3ccc4nc(-c5cnc6ccc(Br)cc6c5)c(Nc5ccc(F)cc5)n4c3)[nH]c2c1 |
| 1.74 µg/mL (≈ 2.94 µM) | Cc1ccc(-c2nnc(-c3ccc4nc(-c5cnc6ccc(Br)cc6c5)c(Nc5ccc(F)cc5)n4c3)o2)cc1 |
| 0.32 µg/mL (≈ 0.646 µM) | Fc1ccc(Nc2c(-c3c[nH]c4ccc(Br)cc34)nc3sc4cc(F)ccc4n23)cc1 |

test system: Nannizzia gypsea; test: Antimicrobial activity against Microsporum gypseum after 48 hrs by broth microdilution method; format: functional; details: not given; summary of the method: as §2

| SMILES | MIC |
| --- | --- |
| O=[N+]([O-])c1ccc(-c2nnc(-c3ccc4nc(-c5c[nH]c6ccc(Br)cc56)c(Nc5ccc(F)cc5)n4c3)o2)cc1 | 11.2 µg/mL (≈ 18.4 µM) |
| Fc1ccc(Nc2c(-c3cnc4ccc(Br)cc4c3)nc3ccc(-c4nnc(-c5ccc(F)cc5)o4)cn23)cc1 | 1.14 µg/mL (≈ 1.91 µM) |
| Cc1ccc(-c2cnc(-c3ccc4nc(-c5cnc6ccc(Br)cc6c5)c(Nc5ccc(F)cc5)n4c3)[nH]2)cc1 | 11.5 µg/mL (≈ 19.5 µM) |

More lines, now with the values ahead:

| MIC | SMILES |
| --- | --- |
| 17.5 µg/mL (≈ 31.1 µM) | Cc1ccc2nc(-c3ccc4nc(-c5cnc6ccc(Br)cc6c5)c(Nc5ccc(F)cc5)n4c3)[nH]c2c1 |
| 11.2 µg/mL (≈ 18.9 µM) | Cc1ccc(-c2nnc(-c3ccc4nc(-c5cnc6ccc(Br)cc6c5)c(Nc5ccc(F)cc5)n4c3)o2)cc1 |
| 3.15 µg/mL (≈ 6.36 µM) | Fc1ccc(Nc2c(-c3c[nH]c4ccc(Br)cc34)nc3sc4cc(F)ccc4n23)cc1 |

test system: Enterococcus faecalis; test: Antimicrobial activity against Enterococcus faecalis after 24 hrs by broth microdilution method; format: functional; details: not given; summary of the method: as §1

| SMILES | MIC |
| --- | --- |
| O=[N+]([O-])c1ccc(-c2nnc(-c3ccc4nc(-c5c[nH]c6ccc(Br)cc56)c(Nc5ccc(F)cc5)n4c3)o2)cc1 | 2.11 µg/mL (≈ 3.46 µM) |
| Fc1ccc(Nc2c(-c3cnc4ccc(Br)cc4c3)nc3ccc(-c4nnc(-c5ccc(F)cc5)o4)cn23)cc1 | 1.38 µg/mL (≈ 2.32 µM) |
| Cc1ccc(-c2cnc(-c3ccc4nc(-c5cnc6ccc(Br)cc6c5)c(Nc5ccc(F)cc5)n4c3)[nH]2)cc1 | 2.26 µg/mL (≈ 3.83 µM) |

Other lines, results leading:

| MIC | SMILES |
| --- | --- |
| 7.34 µg/mL (≈ 13 µM) | Cc1ccc2nc(-c3ccc4nc(-c5cnc6ccc(Br)cc6c5)c(Nc5ccc(F)cc5)n4c3)[nH]c2c1 |
| 2.32 µg/mL (≈ 3.92 µM) | Cc1ccc(-c2nnc(-c3ccc4nc(-c5cnc6ccc(Br)cc6c5)c(Nc5ccc(F)cc5)n4c3)o2)cc1 |
| 0.87 µg/mL (≈ 1.76 µM) | Fc1ccc(Nc2c(-c3c[nH]c4ccc(Br)cc34)nc3sc4cc(F)ccc4n23)cc1 |
